ChEMBL document CHEMBL4513216, “Probing the Open Global Health Chemical Diversity Library for Multistage-Active Starting Points for Next-Generation Antimalarials” (ACS Infect Dis, 2020)

experiment: Toxicity liver stage against HepG2, at 10uM; type: cell-based; set-up: test concentration 10 uM, cell line HepG2-A16-CD81EGFP; details: human, HepG2-A16-CD81EGFP cells; read-out: INHIBITION
Summary of the method: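 Uninfected HepG2-A16-CD81EGFP cells, 3 × 10^3 per well, 1536-well, plated on prespotted compound at 10 μM final, parasite-free screening media added to match infected plates; puromycin 10 μM positive, DMSO 0.5% negative; run in parallel with 48 h PbLuc assay at 37 °C, 5% CO2; viability by CellTiter-Glo luminescence, normalized to controls.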

Row | SMILES | cytotoxicity at 10 µM
1 | O=C(Cn1nc2c(cc1=O)CSCC2)N[C@@H](Cc1ccccc1)C(=O)O | -3.14%
2 | CCN(c1ccsc1C(=O)N1CCSCC1)S(=O)(=O)c1ccc(Cl)cc1 | 14.5%
3 | CN1CCCN(C(=O)c2cc3c(s2)CCN3C(=O)C2CC2)CC1 | 6.74%
4 | O=c1cc(Cn2cncn2)nc2n1CCCN(CC1CCOCC1)C2 | 7.77%
5 | CN(C)Cc1cc(=O)n2c(n1)CN(CC1CCOCC1)CCC2 | 6.37%
6 | O=C(c1ccco1)N1CCN2C[C@H](Oc3cncnc3)C[C@H]2C1 | -2.97%
7 | Cc1nc([C@H]2C[C@H]3CN(C(=O)c4ccoc4C)CC[C@@H]3O2)no1 | 0.369%
8 | O=C(Cc1ccc2c(c1)OCCCO2)Nc1nnn[nH]1 | -4.66%
9 | COC(=O)CNC(=O)c1c(-n2cnnn2)sc2c1CCCC2 | 10.6%
10 | CC(C)(C)n1ncc2c1NC(=O)CC2c1cccc(O)c1 (centres undefined) | -6.36%
11 | CNS(=O)(=O)c1cnccc1N1CCN(C(C)C)CC1 | -2.02%
12 | CC(C)S(=O)(=O)c1nnc(CCNC(=O)OC(C)(C)C)o1 | 9.28%
13 | Cc1cc2[nH]c(O)nc2cc1NCc1ccc(F)cc1 | 16.1%
14 | CCCn1ccc(C(=O)Nc2ccc3c(c2)C(C)(C)C(=O)N3C)n1 | 8.44%
15 | O=C(C1CC1)N1CCC(Nc2nc(O)cc(-c3ccsc3)n2)CC1 | 5.29%
16 | O=S(=O)(c1cn[nH]c1)N1CCC(O)(CN2CCC(F)(F)CC2)C1 (centres undefined) | 5.92%
17 | CCN(CC)S(=O)(=O)NCc1ccc(-c2ccc(C(N)=O)c(C)n2)cc1 | 2.77%
18 | Cc1nc(CN2CC(CCCc3ccccn3)(C(=O)N(C)C)C2)co1 | 7.43%
19 | CN(C)C(=O)CN1CCC2(CC1)CN(S(C)(=O)=O)Cc1ccccc1O2 | 0.56%
20 | COCCN1CCCC(c2cncc(Oc3ccccc3OC)n2)C1 (centres undefined) | -22.8%
21 | CC(=O)N1CCc2nnc(C3CCCN3CC3CCCCC3)n2CC1 (centres undefined) | -1.54%
22 | c1ccc(-c2cc(CNCCN3CCCC3)c3nnnn3c2)cc1 | -17.4%

Row | SMILES | cytotoxicity at 10 µM
23 | Cc1nc2ccc(C(=O)N3CC[C@H](O)[C@@H](N4CCOCC4)CC3)cc2[nH]1 | -8.32%
24 | CS(=O)(=O)c1cn[nH]c1C1CCCCN1C(=O)Cc1cccnc1 (centres undefined) | -30.7%
25 | CC(NC(=O)NC1CCN(Cc2ccccn2)CC1)c1nncn1C (centres undefined) | 0.335%
26 | O=C(C1CCOCC1)N(CCc1ccccc1)C1CCOC1 (centres undefined) | 4.77%
27 | Cc1occc1C(=O)NCC(=O)N1CCCC(c2ccccc2)CC1 (centres undefined) | 6.35%
28 | Cc1nc2cc(=O)[nH]n2c(C)c1CNC(=O)C(C)Cc1ccccc1 (centres undefined) | -7.27%
29 | Cc1ccc(C(CNC(=O)c2cc(=O)c3ccccc3[nH]2)N(C)C)cc1 (centres undefined) | -14.6%
30 | Cc1csc(CN(C)C2CCN(c3sccc3C#N)C2=O)n1 (centres undefined) | 5.44%
31 | CC(C)C1CN(C(=O)c2cc(F)cc3[nH]cnc23)CCS1 (centres undefined) | 1.97%
32 | CC(=O)N1CC(C)CN(C(=O)c2cscn2)c2ccccc21 (centres undefined) | 1.98%
33 | O=C(CS(=O)(=O)Cc1ccc(Br)cc1F)Nc1cn[nH]c1 | -9.2%
34 | Cn1c(CCNC(=O)Nc2cn[nH]c2)nc2ccc(F)cc21 | -6.97%
35 | O=C(CN1CCCc2cc(F)cc(F)c21)Nc1ccc(Br)cn1 | 11%
36 | CCC(=O)NCC1(O)CCC(C(C)(C)C)CC1 (centres undefined) | 5.81%
37 | COc1ncc(NCc2ccc(F)cc2)cc1C(N)=O | -0.976%
38 | CC(O)(CNC(=O)NCCc1ccc2c(c1)CCO2)c1ccccc1 (centres undefined) | 6.36%
39 | CN(C)c1nc2sc(C(=O)N3CCNC(=O)CC3)cc2s1 | -10.1%
40 | Cc1cc(C)n(CC2CCN(CC(O)CN3CCOCC3)CC2)n1 (centres undefined) | -7.35%
41 | CCCS(=O)(=O)N1CCC(Nc2c(F)cc(C#N)cc2F)CC1 | 1.34%
42 | Cc1ccc(F)cc1C(=O)OCC1CCCN1C(N)=O (centres undefined) | 5.01%
43 | COc1cc(OC)cc(N2CCC(NCc3occc3C)C2=O)c1 (centres undefined) | 0.995%
44 | CCc1cnc(CN2CCCC(c3cc(C)[nH]n3)C2)o1 (centres undefined) | 0.503%

Row | SMILES | cytotoxicity at 10 µM
45 | Cn1cc(C(=O)NCc2ccc(N3CCNC(=O)C3)c(F)c2)cn1 | -2.97%
46 | COCCc1noc(CN2CCCC2c2noc(C)n2)n1 (centres undefined) | 4.73%
47 | COCCOCC(=O)Nc1ccc(C)cc1Br | -6.99%
48 | Cc1nc(C2(NCC(=O)NC(=O)Nc3ccccc3)CCCCC2)no1 | 30.4%
49 | CC(C)COCCC(=O)Nc1c(-c2ccc(F)cc2)ncn1C | -1.18%
50 | CCNC(=O)N(Cc1cccc(OC)c1)C1CCC(O)CC1 (centres undefined) | -4.83%
51 | O=C(c1ncoc1C1CCCO1)N1CCCC2(CCCCC2)C1 (centres undefined) | -5.14%
52 | CC(C)(C)CNS(=O)(=O)C1CS(=O)(=O)c2ccccc21 (centres undefined) | 14.3%
53 | Cn1ccnc1CNc1ccc(F)c(N2CCCS2(=O)=O)c1 | -1.45%
54 | Cc1cncc(C(=O)N2CCOc3nc(C)ccc32)c1 | 5.19%
55 | NC(=O)NC(=O)CCn1ccc(-c2ccccc2)n1 | 5.2%
56 | CC(C)CC(CO)NC(=O)NCc1csc(N(C)C)n1 (centres undefined) | 6.07%
57 | O=C(NCC1(c2ccc(F)cc2)CC1)N1CCC2(CCOC2)C1 (centres undefined) | -6.72%
58 | CC(NC1CCN(CCS(C)(=O)=O)CC1)c1cnn(C(C)C)c1 (centres undefined) | -0.132%
59 | NCc1cccc(NC(=O)CCN2CCOCC2)c1 | -0.509%
60 | CNS(=O)(=O)c1ccc(C(=O)Nc2ccc3c(c2)C(=O)NC3)cc1 | -8.04%
61 | COCCN(Cc1ccc(F)cc1C#N)CC(F)(F)F | -3.02%
62 | CN(CCC(F)(F)F)c1nc2ccccc2c(=O)[nH]1 | -5.11%
63 | COc1ccc(-c2nc(CC(=O)N(C)CCC#N)cs2)cc1OC | 0.19%
64 | COC(=O)c1cccc(NCC(=O)NC(N)=O)c1 | 6.88%
65 | CCS(=O)(=O)CC(=O)NC(c1ccccc1)C1CCCCC1 (centres undefined) | -4.01%
66 | Cc1nccc(C(=O)N2CCCN(Cc3cnn(C(C)C)c3)CC2)n1 | -0.239%

Row | SMILES | cytotoxicity at 10 µM
67 | CCN1CCNC(=O)C12CCN(C(=O)c1ccccn1)CC2 | -0.514%
68 | CCOCC1CN(S(C)(=O)=O)Cc2nn(C)cc21 (centres undefined) | -95.9%
69 | Cn1cccc1C(=O)N1CCc2onc(Cn3cccn3)c2C1 | -4.72%
70 | CCS(=O)(=O)N1CCC2(CC1)CC(CC(=O)NC1CC1)c1ccccc12 (centres undefined) | -1.72%
71 | O=C(CC1CC1)NCc1cn2c(n1)CN(C(=O)c1cccnc1)CC2 | 1.03%
72 | CCOc1ccccc1CC(=O)N1C[C@@H](C(=O)O)[C@H](c2ccncc2)C1 | 9.15%
73 | CN(C(=O)COc1ccc(F)cc1)[C@@H]1CS(=O)(=O)C[C@H]1O | -2.62%
74 | Cc1ncccc1Oc1ncnc(N2CCC3(CCCO3)CC2)c1C | -6.89%
75 | CCNC(=O)[C@@H]1C[C@@H](NC(=O)c2cnc[nH]c2=O)CN1Cc1ccsc1 | -6.94%
76 | COc1nc2c(cc1C(=O)N(C)Cc1[nH]nc3c1CCC3)CCC2 | -1.77%
77 | COc1ccc(CN2CCCC2)cc1Oc1ccc(NC(C)=O)cc1 | -1.1%
78 | COc1ncccc1C1CC(=O)NCc2nc3sccn3c21 (centres undefined) | 3.86%
79 | CCc1nc(CN(CCc2ccccc2)C2CCN(C)CC2)no1 | -0.355%
80 | CCc1cc(C(=O)N2CC[C@@H](c3ccc4c(c3)OCO4)[C@H](O)C2)[nH]n1 | -3.87%
81 | CSc1ccccc1NC(=O)N1C[C@@H](N(C)C)[C@H](c2ccc(C)cc2)C1 | -12%
82 | COc1ccc([C@@H]2C[C@H](NC(C)=O)C[C@H](Cc3ccccc3)O2)cn1 | 5.46%
83 | Cc1cc(N(C)Cc2noc(C)n2)n2nc(C)c(C)c2n1 | 14.4%
84 | COC(=O)C1CCN(C(=O)c2ccc(NS(C)(=O)=O)c(C)c2)CC1 | -1.04%
85 | Cc1cnccc1CN1C[C@@H](O)[C@H](Oc2ccccc2)C1 | 1.85%
86 | CCOc1ncccc1NC(=O)N1CCCN(C(=O)OC)CC1 | -9.86%
87 | CCOc1ncccc1NC(=O)N1CCN(c2ccc(O)cc2)CC1 | -9.92%
88 | CN1CCOC(CNC(=O)CCCOc2cccc(F)c2)C1 (centres undefined) | -5.1%

Row | SMILES | cytotoxicity at 10 µM
89 | CC(C)(O)CN1CCN(C(=O)c2cccc3cccnc23)CC1 | -10.7%
90 | O=C(NCc1cccnc1)Nc1cc(C(F)(F)F)c[nH]c1=O | -1.78%
91 | Cc1cc(C)c(CNC(=O)N2CCN(c3nccs3)CC2)c(=O)[nH]1 | -20.9%
92 | COCC(c1cccc(C(F)(F)F)c1)N(C)C(=O)c1ccccn1 (centres undefined) | -12%
93 | CS(=O)(=O)NCCCN1CCCC1c1cccc(Br)c1 (centres undefined) | -2.51%
94 | Cn1c(NCC(O)c2ccccc2F)c(C#N)c(=O)n(C)c1=O (centres undefined) | -12.5%
95 | CSCC(=O)N1CCCCC1Cn1cc(C)cn1 (centres undefined) | -8.24%
96 | c1ccc(CCCN2CC(n3cccn3)C2)cc1 | -3.83%
97 | O=C(NCc1ccccn1)NC1CCOc2ccccc21 (centres undefined) | -8.99%
98 | COc1cc(C(=O)NS(=O)(=O)c2cccc(C#N)c2)cc(Cl)c1OC | -3.93%
99 | CCc1noc(CN2CCCN(C(N)=O)CC2)n1 | -4.12%
100 | CCc1nc(CN2CCCC(NCc3cnn(C(C)(C)C)c3)C2)no1 (centres undefined) | -6.77%
101 | CCOc1cc(/C=C/c2ncc(C(=O)O)s2)cc(Cl)c1OC | 8.13%
102 | COc1ccc(C(=O)NCCc2nnc3ccccn23)c(OC)c1 | 9.6%
103 | O=C(c1ccco1)N1CC[C@H]2[C@H]1CC(=O)N2c1cccnc1 | -95.8%
104 | CNC(=O)[C@@H]1C[C@H]2CN(Cc3ccco3)C[C@H]2N1C | 7.76%
105 | O=C(NCc1cccs1)[C@H]1CC[C@@H]2[C@@H](CCN2Cc2ccoc2)O1 | -0.317%
106 | COCCC(=O)N1CCOCC2(CCN(Cc3cccs3)C2)C1 (centres undefined) | -7.83%
107 | COCC(=O)NC1CC2(CCN(CCF)CC2)Oc2ccccc21 (centres undefined) | -0.864%
108 | COc1cc(N2CC[C@H]3O[C@@H](C(=O)NC4CCCC4)CC[C@H]32)ncn1 | 13.2%
109 | CSc1ccc(C(=O)N2C[C@@H]3CC[C@H]2CN(Cc2cccnc2)C3)cc1 | -7.38%
